Most compounds without a hit are left out; they make up all but 3.6% or so of the library.
DNA FID counter: fluorescent intercalator displacement, NS3 helicase counter-screen. DNA fluorescent intercalator displacement, fluorescence. inhibition, % at 7.9 µM. 0.17% of 290,000 active; in the data active means inhibition above about 37%;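 further: higher means more ethidium bromide displaced from hairpin DNA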
FGF22 binding-1: FGF22 (human) thermal shift binding. Q9HCT0. recombinant FGF22 thermal shift, SYPRO orange fluorescence; percent of sucrose octasulfate shift, DMSO zero. activity (Tm shift, normalised), % at 9.99 µM. 1.5% of 340,000 active;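 active means mean Tm shift, scaled 0 neutral to 100 positive control, at about 1.3% or above, every replicate too, limit read from the data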
Target sequence (Q9HCT0 whole entry, looked up): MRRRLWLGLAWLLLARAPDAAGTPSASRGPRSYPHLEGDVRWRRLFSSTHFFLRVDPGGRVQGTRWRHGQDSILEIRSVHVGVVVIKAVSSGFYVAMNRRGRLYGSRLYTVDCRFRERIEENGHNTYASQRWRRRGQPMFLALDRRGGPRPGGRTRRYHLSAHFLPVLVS
ZTA DNA inh: ZTA (EBV) inhibition in EBNA-1 counter-screen | inhibition, % at 11 µM | P03206 | AID 2234 | ZTA-DNA binding, fluorescence polarization | 0.15% of 320,000 active; in the data active means inhibition above about 33%
Target sequence (P03206 whole entry, looked up): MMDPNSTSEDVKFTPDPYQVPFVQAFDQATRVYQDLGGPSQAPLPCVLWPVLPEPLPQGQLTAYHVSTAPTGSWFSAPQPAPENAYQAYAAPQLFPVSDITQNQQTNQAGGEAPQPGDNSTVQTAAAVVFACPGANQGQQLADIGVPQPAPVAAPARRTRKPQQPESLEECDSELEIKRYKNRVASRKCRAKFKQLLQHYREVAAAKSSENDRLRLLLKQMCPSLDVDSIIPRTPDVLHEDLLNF
HCV NS3 hel inh: inhibitors of Hepatitis C virus NS3 helicase | NS3 helicase DNA unwinding, Cy5 molecular beacon fluorescence | inhibition, % at 10.9 µM | 0.56% of 290,000 active;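 active means inhibition above the mean of all tested compounds plus 3 SD, set per campaign, cut at about 35% in these data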
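test system = hepatitis C virus NS3 helicase domain fragment enzyme | reagent = annealed dual-labelled DNA beacon duplex, ATP-started | times = 1 h at 25 °C | detection = Cy5 fluorescence, 0 and 60 min reads | read-out basis = percent inhibition from t60/t0 fluorescence ratio | control set = DMSO and thioflavine S | replication = one well per compound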
EBNA-1 inh: blocks EBNA-1 binding to DNA | inhibition, % at 14.8 µM | 0.34% of 300,000 active | EBNA-1 DNA binding, fluorescence polarization | AID 1950; in the data active means inhibition above about 28%
NR3A LBD binder: modulators (binders) of human NR3A ligand-binding domain. Tm shift relative to glycine control, % at 25 µM. 2.5% of 340,000 active. NR3A LBD differential scanning fluorimetry, Tm shift; 0% = protein alone, 100% = glycine-bound protein;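 active means melting temperature shift of at least 10% of the positive control shift, at one fixed dose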
FGF22 binding-2: binders of human FGF22 by thermal shift; shares compounds with FGF22 binding-1; recombinant FGF22 thermal shift, SYPRO orange fluorescence; thermal shift activity, °C (ΔTm) at 38 µM; 2% of 1,000 active; AID 720646;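 active means fitted rise in melting shift crosses a set limit at or below the top valid dose tested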
SYPRO no-protein: counter-screen for FGF22 binders: compound-only thermal shift, no protein | compound-only SYPRO orange thermal shift counter-screen | AC50, µM (highest dose often 38 µM) | 2% of 1,000 active | shares compounds with FGF22 binding-1 | AID 743019;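 active means rising signal whose fitted curve reaches the 0.54 level within the top valid dose, showing a melting point, actives reach about 13 µM in these data; inactive means the rest, including activity in the opposite direction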; further: value is where the raw curve crosses a fixed level and not half-maximal
Large screens that a line does not name were inactive (follow-up assays come after a bar, where shown); ! = a repeat was not active.

C[C@@H]1CN([C@@H](C)CO)C(=O)Cc2cc(NC(=O)C3CC3)ccc2O[C@H]1CN(C)Cc1ccc(Cl)c(Cl)c1	FGF22 binding-1 3.1 (no result: DNA FID counter, ZTA DNA inh, HCV NS3 hel inh, EBNA-1 inh, NR3A LBD binder) | FGF22 binding-2 inactive | SYPRO no-protein inactive
COCC(=O)N(C)C[C@H]1Oc2cc(C#Cc3ccccc3)ccc2S(=O)(=O)N([C@H](C)CO)C[C@H]1C	FGF22 binding-1 6.2 (no result: DNA FID counter, ZTA DNA inh, HCV NS3 hel inh, EBNA-1 inh, NR3A LBD binder) | FGF22 binding-2 inactive | SYPRO no-protein inactive
CN(C)c1ccc(C(C(=O)NCC2CCCO2)N(Cc2ccccc2)C(=O)c2snc(C(N)=O)c2N)cc1 (configuration not stated)	none
COCC(=O)Nc1ccc2c(c1)OC[C@H](C)N(Cc1ccccc1OC)C[C@H](C)[C@@H](OC)CN(C)C2=O	none (no result: DNA FID counter, ZTA DNA inh, HCV NS3 hel inh, EBNA-1 inh, NR3A LBD binder)
CCc1nnc(NC(=O)c2ccc(-c3ccc(C(C)=O)cc3)o2)s1	none (no result: DNA FID counter, HCV NS3 hel inh, EBNA-1 inh)
O=C(NC(=S)Nc1ccc(S(=O)(=O)N2CCCC2)cc1)c1cccs1	none
CCCN(C)C[C@@H]1Oc2cc(C#CC(C)(C)O)ccc2S(=O)(=O)N([C@@H](C)CO)C[C@@H]1C	FGF22 binding-1 1.3 (no result: DNA FID counter, ZTA DNA inh, HCV NS3 hel inh, EBNA-1 inh, NR3A LBD binder) | FGF22 binding-2 inactive | SYPRO no-protein inactive
C[C@@H]1CN([C@@H](C)CO)C(=O)c2cc(C#Cc3ccccc3F)cnc2O[C@@H]1CN(C)C(=O)C1CCC1	none (no result: DNA FID counter, ZTA DNA inh, HCV NS3 hel inh, EBNA-1 inh, NR3A LBD binder)
CNC[C@@H]1Oc2c(NS(=O)(=O)c3ccc(OC)cc3)cccc2C(=O)N([C@@H](C)CO)C[C@@H]1C	FGF22 binding-1 3.6 (no result: DNA FID counter, ZTA DNA inh, HCV NS3 hel inh, EBNA-1 inh, NR3A LBD binder) | FGF22 binding-2 inactive | SYPRO no-protein inactive
CCN(CC)c1ccc(C=C2C(=O)OC(C)(C(C)(C)C)OC2=O)cc1 (configuration not stated)	none (no result: DNA FID counter, HCV NS3 hel inh)
COc1ccc(S(=O)(=O)N(C)C[C@H]2Oc3ccc(NC(=O)C4CC4)cc3CC(=O)N([C@H](C)CO)C[C@@H]2C)cc1	none (no result: DNA FID counter, ZTA DNA inh, HCV NS3 hel inh, EBNA-1 inh, NR3A LBD binder)
CN(C)S(=O)(=O)n1cnc([C@@H]2[C@@H]3C(=O)OC[C@@H]3C[C@]23N=CN(Cc2ccccc2)C3=O)c1	FGF22 binding-1 28.9 (no result: DNA FID counter, HCV NS3 hel inh, EBNA-1 inh) | FGF22 binding-2 inactive | SYPRO no-protein inactive
CCN1C(=O)c2cccc3c(S(=O)(=O)Nc4ccccc4)ccc1c23	none (no result: FGF22 binding-1)
Cc1noc(C)c1NC(=O)N[C@H]1CC[C@@H](CC(=O)N2CCCCC2)O[C@@H]1CO	none (no result: DNA FID counter, ZTA DNA inh, HCV NS3 hel inh, EBNA-1 inh, NR3A LBD binder)
CCOc1cc(-c2nc(C)c(C(C)=O)n2O)ccc1OCC(=O)Nc1ccc(F)cc1	FGF22 binding-1 2.7 | FGF22 binding-2 inactive | SYPRO no-protein inactive
C[C@@H]1CN([C@H](C)CO)C(=O)Cc2cc(NS(C)(=O)=O)ccc2O[C@@H]1CN(C)Cc1ccc(C(=O)O)cc1	FGF22 binding-1 39.1 (no result: DNA FID counter, ZTA DNA inh, HCV NS3 hel inh, EBNA-1 inh, NR3A LBD binder) | FGF22 binding-2 inactive | SYPRO no-protein inactive
COc1ccc(NC(=O)CCCNC(=O)Cn2cnc3sc(C)c(C)c3c2=O)cc1OC	none
COC(=O)c1cc(OC)c(OC)cc1NC(=O)c1ccccc1C	FGF22 binding-1 8.5 | FGF22 binding-2 inactive | SYPRO no-protein inactive
COCCNC(=O)c1cc2c(s1)-c1ccc(Cl)cc1SC2	none (no result: ZTA DNA inh, EBNA-1 inh)
COCC#Cc1ccc2c(c1)O[C@H](CN(C)C(=O)c1ccccc1)[C@@H](C)CN([C@@H](C)CO)S2(=O)=O	FGF22 binding-1 8.3 (no result: DNA FID counter, ZTA DNA inh, HCV NS3 hel inh, EBNA-1 inh, NR3A LBD binder) | FGF22 binding-2 inactive | SYPRO no-protein inactive
O=C(Nc1ccc2c(c1)[C@@H]1C[C@H](CC(=O)N3CCCCC3)O[C@H](CO)[C@@H]1O2)NC1CCCC1	none (no result: DNA FID counter, ZTA DNA inh, HCV NS3 hel inh, EBNA-1 inh, NR3A LBD binder)
C[C@H]1CN([C@@H](C)CO)C(=O)c2cc(C#Cc3ccccc3F)cnc2O[C@H]1CN(C)S(=O)(=O)c1ccccc1	FGF22 binding-1 1.7 (no result: DNA FID counter, ZTA DNA inh, HCV NS3 hel inh, EBNA-1 inh, NR3A LBD binder) | FGF22 binding-2 inactive | SYPRO no-protein inactive
O=C(Nc1nc(=O)n(C(=O)C2CC2)s1)c1ccccc1	FGF22 binding-1 2.2 | FGF22 binding-2 inactive | SYPRO no-protein inactive
COc1ccc(S(=O)(=O)N(C)C[C@@H]2Oc3c(NS(=O)(=O)c4ccc(C)cc4)cccc3C(=O)N([C@H](C)CO)C[C@@H]2C)cc1	FGF22 binding-1 1.3 (no result: DNA FID counter, ZTA DNA inh, HCV NS3 hel inh, EBNA-1 inh, NR3A LBD binder) | FGF22 binding-2 inactive | SYPRO no-protein inactive
C[C@@H]1CN([C@H](C)CO)C(=O)c2cc(Br)cnc2O[C@@H]1CN(C)Cc1ccc(F)cc1	FGF22 binding-1 21.2! (no result: DNA FID counter, ZTA DNA inh, HCV NS3 hel inh, EBNA-1 inh, NR3A LBD binder) | FGF22 binding-2 inactive | SYPRO no-protein inactive
Cc1ccc(C(=O)Nc2nc(=O)n(C(=O)C3CC3)s2)cc1	FGF22 binding-1 1.3 | FGF22 binding-2 inactive | SYPRO no-protein inactive
CC(=O)c1c(C)nc(-c2ccc(OCC(=O)Nc3ccc(F)cc3)cc2)n1O	FGF22 binding-1 2.3 | FGF22 binding-2 inactive | SYPRO no-protein inactive
O=C(O)c1ccccc1C(=O)Nc1nccs1	none (no result: FGF22 binding-1)
Cc1cc(Cl)nc(-c2ccccc2O)n1	none (no result: FGF22 binding-1)

Screening results deposited in PubChem BioAssay by several laboratories.
